Compound activity (PubChem)
Shown are actives, neighbours in structure and some others; about 2.1% of the full set was active somewhere.
MC4R antag cAMP: blocks human MC4R cAMP signaling | MC4R-expressing cells, MTII-stimulated cAMP, LANCE TR-FRET | inhibition, % at 6.5 µM | hit rate 0.48% among 360,000 | AID 540295;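 active = inhibition above its plate's cutoff, the mean of tested wells on that plate plus 3 SD, cut at about 29% in these data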;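 note: 0% = Melanotan II alone and 100% = Melanotan II plus saturating MCL0020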
Target sequence (P32245 whole entry, looked up): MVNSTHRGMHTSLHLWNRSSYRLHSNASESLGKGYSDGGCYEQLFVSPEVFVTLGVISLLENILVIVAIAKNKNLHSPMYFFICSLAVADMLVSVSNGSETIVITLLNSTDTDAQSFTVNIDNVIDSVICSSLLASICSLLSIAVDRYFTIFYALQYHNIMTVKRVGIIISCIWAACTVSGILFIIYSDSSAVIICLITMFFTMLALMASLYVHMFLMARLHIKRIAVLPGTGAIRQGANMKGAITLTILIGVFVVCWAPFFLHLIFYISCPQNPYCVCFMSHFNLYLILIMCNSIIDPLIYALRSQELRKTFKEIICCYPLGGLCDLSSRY
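Assay system: U2OS cells stably expressing human melanocortin 4 receptor (MC4R) / Dosing: 6.5 µM / Timing: compound 30 min, challenge 1 h, detection 1 h / Measured by: Eu-cAMP/anti-cAMP TR-FRET, emission 671 nm / Replicates: singlicate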
F508del corr: CFTR F508del correction in bronchial cells; AID 720511; CFBE cells, YFP halide quenching; stimulated with forskolin plus potentiator P3; % fluorescence drop versus neutral controls; activity (quench increase), % at 7.58 µM; hit rate 0.36% among 350,000;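 active = mean added fluorescence quench of at least 8% versus neutral control, with both replicates also reaching 8%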;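 note: cells transiently co-express mutant CFTR-F508del with the halide-sensitive YFP; corrector assay measuring rescue of mutant channel to the surface after 24 h compound exposure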
MC4R ag barr: human MC4R agonism via beta-arrestin; hit rate 0.98% among 360,000; U2OS MC4R beta-arrestin complementation, luminescence; percent of melanotan II response, DMSO zero; activation, % at 8.9 µM;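 active = activation above a per-plate cutoff, the mean activation of sample wells on that plate plus 3 SD, cut at about 8% in these data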
SMARCA2 activ: activators of SMARCA2 function | MG213 cells, MMTV-luciferase reporter, dexamethasone, overnight | activation, % at 9.1 µM | hit rate 1% among 370,000 | AID 652017; in the data active = activation above about 7.8%;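 note: 0% = vehicle wells and 100% = reference activator wells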
MC4R barr conf: human MC4R beta-arrestin agonism confirmation; hit rate 31% among 2,400; activation, % at 8.9 µM; U2OS MC4R beta-arrestin recruitment, luminescence; scaled DMSO 0%, Melanotan II 100%; shares compounds with MC4R ag barr;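 active = mean activation across replicates above the hit cutoff set in the earlier primary screen, cut at about 8% in these data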
MOR-DOR barr ag: activates mu-delta opioid heterodimer, MC4R agonist counter-screen | U2OS PathHunter beta-arrestin, beta-gal luminescence; percent of deltorphin B response, DMSO zero | hit rate 5.8% among 2,400 | AID 602194 | shares compounds with MC4R ag barr | activation, % at 9.2 µM;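 active = mean activation across replicates exceeds the hit threshold derived in the earlier primary screen, cut at about 18% in these data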;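 note: 100% = deltorphin B at 0.9 µM final and 0% = DMSO alone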
The depositor's hits bear a star; · = not tested or not shown.

SMILES	MC4R antag cAMP	F508del corr	MC4R ag barr	SMARCA2 activ	MC4R barr conf	MOR-DOR barr ag
CCOC(=O)Cc1csc(NC(=O)c2sc3nc4ccc(C)cc4cc3c2N)n1	-5	·	19*	4	2	4
COc1cccc(NC(=O)N(C)C[C@@H]2Oc3cc(C#Cc4ccc(F)cc4)ccc3S(=O)(=O)N([C@@H](C)CO)C[C@H]2C)c1	·	5	·	·	·	·
C[C@@H]1CN([C@H](C)CO)S(=O)(=O)c2ccc(-c3ccc(F)cc3)cc2O[C@H]1CN(C)C(=O)Nc1ccc(F)cc1	·	0	·	·	·	·
O=C(/C=C/c1cccs1)c1ccc([N+](=O)[O-])cc1	6	1	11*	-2	1	7
CC(=O)Nc1cc(-c2ccc(CO)cc2)cn2c(-c3cccc(C(F)(F)F)c3)cnc12	9	7	19*	-2	20*	3
COc1cccc(-c2cnc3c(NC=O)cc(-c4ccoc4)cn23)c1	-2	-1	44*	-2	34*	0
Cc1nc(Nc2ccc(F)cc2)nc(Nc2ccc(F)cc2)c1[N+](=O)[O-]	10	-2	13*	0	5	3
CSc1ccccc1NC(=O)Nc1cccc(Cl)c1Cl	-1	·	16*	-3	9.2*	9
CCOC(=O)CSc1c(-c2ccc(Cl)cc2)[nH]c2ccccc12	12	-3	11*	-3	4	14
COc1ccc(Cc2nnc(NC(=O)c3ccc(C)cc3)s2)cc1OC	-2	1	-1	-3	·	·
CC(C)COc1ccc(C(=O)Nc2ccc(NC(=O)c3ccco3)c(Cl)c2)cc1	3	·	40*	2	24*	28*
COc1ccc(-c2cc(C#N)nc(Oc3ccc(Cl)cc3)n2)cc1	2	·	11*	-3	2	3
COc1cccc(S(=O)(=O)N[C@H]2C=C[C@H](CC(=O)NCc3ccc(Cl)cc3)O[C@H]2CO)c1	·	6	·	·	·	·
COc1cccc(NC(=O)N2C[C@H](O)COC[C@H]3O[C@@H](CC(=O)NC4Cc5ccccc5C4)CC[C@@H]32)c1	·	3	·	·	·	·
COc1ccc(/C=N/Nc2ccc(C(F)(F)F)cc2[N+](=O)[O-])cc1O	-8	·	20*	-5	4	4
C[C@@H]1CN([C@@H](C)CO)C(=O)c2cc(NS(C)(=O)=O)ccc2O[C@@H](C)CCCCO[C@H]1CN(C)C(=O)CCCN(C)C	·	0	·	·	·	·
O=C1CC(SC(=Nc2ccccc2)Nc2ccccc2)C(=O)N1c1ccc(Cl)cc1 (configuration not stated)	11	·	12*	0	-1	9
O=C(CCc1nc2ccccc2c(=O)[nH]1)OCc1ccc(-c2ccccc2)cc1	-6	-2	18*	-1	3	6
COc1ccc(NC(=O)c2cc(Br)ccc2Cl)c([N+](=O)[O-])c1	-1	1	11*	-1	4	4
Cc1ccc2sc(N(CCN(C)C)C(=O)c3ccc4ccccc4c3)nc2c1C	5	1	-1	-1	·	·
COc1ccc(-c2nc(-c3ccc(NC(=O)c4ccc(Br)o4)cc3)no2)cc1OC	0	·	45*	1	22*	46*
COc1ccc(Nc2oc(-c3ccc(Cl)cc3)nc2C#N)cc1	-12	·	18*	6	3	8
O=C(COc1ccccc1)Nc1ccc(OC(F)(F)C(F)F)c(NC(=O)COc2ccccc2)c1	0	·	17*	-1	9.9*	12
COc1ccc(-c2cc(=O)c3cc(O)ccc3o2)cc1	-22	1	1	7	·	·
COc1ccc(NC(=O)Nc2ccc3c(c2)CC(=O)N([C@H](C)CO)C[C@@H](C)[C@H](CN(C)Cc2ccc(C(=O)O)cc2)O3)cc1	·	-2	·	·	·	·
SMILES	MC4R antag cAMP	F508del corr	MC4R ag barr	SMARCA2 activ	MC4R barr conf	MOR-DOR barr ag
CCOc1cc(/C=C2\CCn3c2nc2cc(Cl)ccc2c3=O)ccc1O	11	2	12*	-3	9.2*	2
CC(C)=C[C@H]1C[C@H](C)[C@H]2CC[C@H](C)c3c(O)c(O[C@H]4OC[C@H](O)[C@@H](O)[C@@H]4O)c(C)c1c32	-5	-4	12*	-1	4	2
NC(Cc1ccc(C(F)(F)F)cc1)c1csc(Nc2cc(NCc3ccco3)ncn2)n1 (configuration not stated)	8	-1	12*	-3	43*	26*
CCOC(=O)/C(=N\Nc1ccc(C(C)=O)cc1)c1csc(Nc2ccccc2)n1	21	·	21*	-2	13*	4
COc1ccc(F)cc1-c1cc(NC=O)c2ncc(-c3cccc(C(=O)N(C)C)c3)n2c1	-20	0	7	-1	·	·
C[C@@H]1CCCCO[C@H](CN(C)C(=O)Nc2cccc3ccccc23)[C@H](C)CN([C@H](C)CO)C(=O)c2cc(NS(=O)(=O)c3cn(C)cn3)ccc2O1	·	0	·	·	·	·
CCS(=O)(=O)NCC[C@H]1CC[C@H](NC(=O)C2CC2)[C@@H](CO)O1	·	2	·	·	·	·
CN(C)S(=O)(=O)Oc1ccsc1C(=O)Nc1ccc(Cl)c(Cl)c1	17	·	0	3	·	·
O=C(CSc1nc2cc3ccccc3cc2[nH]1)Nc1ccc(F)cc1	-7	·	9.6*	-2	2	6
CN1[C@H](C(=O)NCCc2ccccc2)[C@@H](CO)[C@@H]2Cn3c(cccc3=O)[C@@H]21	·	-1	·	·	·	·
COc1ccc(/C=N/NC(=O)Nc2cccc3nsnc23)cc1OC	1	-3	11*	1	1	12
Cc1cccc(Nc2nc(N)nc(CCl)n2)c1C	14	-7	25*	-12	23*	37*
C[C@H]1CN([C@@H](C)CO)C(=O)c2cc(NC(=O)Nc3ccc(C(F)(F)F)cc3)ccc2O[C@@H]1CN(C)C(=O)Nc1ccc(C(F)(F)F)cc1	·	0	·	·	·	·
CC(C)NC(=O)N1C[C@H]2[C@@H](c3ccccc31)[C@@H](CO)N2C(=O)Nc1cccc(F)c1	·	1	·	·	·	·
Cc1ccc2sc(N(CCCN(C)C)C(=O)CN3C(=O)c4ccccc4C3=O)nc2c1C	-3	3	18*	-1	19*	9
Cc1noc(C)c1NC(=O)N(C)C[C@H]1Oc2ccc(NC(=O)c3ccncc3)cc2CC(=O)N([C@H](C)CO)C[C@@H]1C	·	1	·	·	·	·
CS(=O)(=O)c1ccc(C(=O)OCC(=O)Nc2cccnc2Cl)cc1[N+](=O)[O-]	-6	·	-1	·	·	·
C[C@@H]1CN([C@H](C)CO)C(=O)c2cc(C#Cc3cccnc3)cnc2O[C@@H]1CN(C)C	·	-2	·	·	·	·
C[C@@H]1CN([C@@H](C)CO)S(=O)(=O)c2ccc(C#CC3(O)CCCC3)cc2O[C@@H]1CN(C)C(=O)c1ccncc1	·	1	·	·	·	·
CCSc1nc2c(c(=O)[nH]c(=O)n2C)n1CC(O)COc1ccccc1 (configuration not stated)	23	1	1	-3	·	·
C[C@@H]1CN([C@@H](C)CO)C(=O)Cc2cc(NC(=O)Cc3cn(C)c4ccccc34)ccc2O[C@@H]1CN(C)S(C)(=O)=O	·	-4	·	·	·	·
Cc1nn(-c2ccccc2)nc1C(=O)Nc1ccc2[nH]ncc2c1	7	-4	23*	0	13*	5
COC(=O)c1ccccc1NC(=O)COC(=O)/C=C/c1cccs1	4	1	20*	-1	4	2
